# Experimental data published in ChEMBL document CHEMBL2417469, “Synthesis of novel analogs of 2-pyrazoline obtained from [(7-chloroquinolin-4-yl)amino]chalcones and hydrazine as potential antitumor and antimalarial agents” (Eur J Med Chem, 2013).
# Legend:
# Type in all cases: functional
# NCI-H226 = assay: Cytotoxicity against human NCI-H226 cells after 48 hrs by SRB assay; conditions: NCI-H226, 48 h
# Outline: (§1)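 NCI 60-cell-line screen. Cells preincubated 24 h at 37 °C, 5% CO2; time-zero plates TCA-fixed. Compounds dissolved in DMSO and tested at five concentrations (100, 10, 1.0, 0.1, 0.01 µM) for 48 h continuous exposure. Adherent cells fixed with cold TCA (10% final), then SRB stained; absorbance at 515 nm. GI50, TGI and LC50 calculated from growth relative to time-zero and untreated controls.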
# NCI-H460 = assay: Cytotoxicity against human NCI-H460 cells after 48 hrs by SRB assay; conditions: NCI-H460, 48 h; outline: as §1
# T47D = assay: Cytotoxicity against human T47D cells after 48 hrs by SRB assay
# Outline: (§2)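 NCI 60-cell screen. Cells grew 24 h (37 °C, 5% CO2) before compound was added. Compounds were in DMSO and diluted in medium with gentamicin, then tested at five levels (100, 10, 1.0, 0.1, 0.01 µM) with 48 h continuous exposure. Adherent cells were fixed with TCA (10% final) and stained with 0.4% SRB, absorbance read at 515 nm. A time-zero plate was included. LC50 is the concentration giving 50% loss of protein relative to time zero.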
# HL-60(TB) = assay: Cytotoxicity against human HL-60(TB) cells after 48 hrs by SRB assay; conditions: HL-60, 48 h; outline: as §1
# RXF 393 = assay: Cytotoxicity against human RXF393 cells after 48 hrs by SRB assay; conditions: RXF 393, 48 h; outline: as §1
# SF-268 = assay: Cytotoxicity against human SF268 cells after 48 hrs by SRB assay; conditions: SF-268, 48 h; outline: as §1
# OVCAR-4 = assay: Cytotoxicity against human OVCAR4 cells after 48 hrs by SRB assay; conditions: OVCAR-4, 48 h; outline: as §1
# UACC-257 = assay: Cytotoxicity against human UACC257 cells after 48 hrs by SRB assay; conditions: UACC-257, 48 h; outline: as §2
# OVCAR-3 = assay: Cytotoxicity against human OVCAR3 cells after 48 hrs by SRB assay; conditions: OVCAR-3, 48 h; outline: as §1
# DU-145 = assay: Cytotoxicity against human DU145 cells after 48 hrs by SRB assay; conditions: DU-145, 48 h; outline: as §1
# Plasmodium falciparum = assay: Antimalarial activity against Plasmodium falciparum NF54 infected in human serum at 20 ug/ml after 48 hrs by fluorometric method
# Outline: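 Asynchronous P. falciparum NF54 at 1.5–2% parasitemia, 5% hematocrit in RPMI with 10% human serum, exposed 48 h at 37 °C under 90% N2/5% CO2/5% O2 at the stated concentration; parasite DNA stained with ethidium bromide after proteinase K lysis; viability % = (Flu treated − medium)/(Flu untreated − medium) ×100; triplicate.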
# UO-31 = assay: Cytotoxicity against human UO31 cells after 48 hrs by SRB assay; conditions: UO-31, 48 h; outline: as §2
# SF-539 = assay: Cytotoxicity against human SF539 cells after 48 hrs by SRB assay; conditions: SF-539, 48 h; outline: as §1
# SNB-19 = assay: Cytotoxicity against human SNB19 cells after 48 hrs by SRB assay; conditions: SNB-19, 48 h; outline: as §2
# MDA-MB-435 = assay: Cytotoxicity against human MDA-MB-435 cells after 48 hrs by SRB assay; conditions: MDA-MB-435, 48 h; outline: as §1
# RPMI-8226 = assay: Cytotoxicity against human RPMI8226 cells after 48 hrs by SRB assay; conditions: RPMI-8226, 48 h; outline: as §1
# ACHN = assay: Cytotoxicity against human ACHN cells after 48 hrs by SRB assay; outline: as §1
# CCRF-CEM = assay: Cytotoxicity against human CCRF-CEM cells after 48 hrs by SRB assay; outline: as §1
# TK-10 = assay: Cytotoxicity against human TK10 cells after 48 hrs by SRB assay; conditions: TK-10, 48 h; outline: as §2
# MDA-MB-231 = assay: Cytotoxicity against human MDA-MB-231 cells after 48 hrs by SRB assay; conditions: MDA-MB-231, 48 h; outline: as §1
# A549 = assay: Cytotoxicity against human A549/ATCC cells after 48 hrs by SRB assay; conditions: A549, 48 h; outline: as §1
# HCC 2998 = assay: Cytotoxicity against human HCC2998 cells after 48 hrs by SRB assay; conditions: HCC 2998, 48 h; outline: as §1
# [1] = Cytotoxicity against human EKVX cells after 48 hrs by SRB assay; outline: as §1
# SN12C = assay: Cytotoxicity against human SN12C cells after 48 hrs by SRB assay; outline: as §1
# OVCAR-5 = assay: Cytotoxicity against human OVCAR5 cells after 48 hrs by SRB assay; conditions: OVCAR-5, 48 h; outline: as §1
# UACC-62 = assay: Cytotoxicity against human UACC62 cells after 48 hrs by SRB assay; conditions: UACC-62, 48 h; outline: as §2
# HOP-62 = assay: Cytotoxicity against human HOP62 cells after 48 hrs by SRB assay; conditions: HOP-62, 48 h; outline: as §1
# SW-620 = assay: Cytotoxicity against human SW620 cells after 48 hrs by SRB assay; conditions: SW-620, 48 h; outline: as §2
# MCF7 = assay: Cytotoxicity against human MCF7 cells after 48 hrs by SRB assay; conditions: MCF7, 48 h; outline: as §1
# Hs-578T = assay: Cytotoxicity against human Hs578T cells after 48 hrs by SRB assay; outline: as §1
# NCI-H23 = assay: Cytotoxicity against human NCI-H23 cells after 48 hrs by SRB assay; conditions: NCI-H23, 48 h; outline: as §1
# HOP-92 = assay: Cytotoxicity against human HOP92 cells after 48 hrs by SRB assay; conditions: HOP-92, 48 h; outline: as §1
# SNB-75 = assay: Cytotoxicity against human SNB75 cells after 48 hrs by SRB assay; conditions: SNB-75, 48 h; outline: as §2
# [2] = read-out: LC50 (the source's name)
smiles,measurement,setting,value
O=CN1N=C(c2ccc(Nc3ccnc4cc(Cl)ccc34)cc2)CC1c1ccccc1 (stereo not given),GI50,NCI-H226,5.22 µM
same,LC50 (50% lethal concentration),NCI-H226,> 100 µM
same,GI50,NCI-H460,3.96 µM
same,LC50,NCI-H460,> 100 µM
same,GI50,T47D,2.18 µM
same,LC50 (concentration giving 50% cell kill relative to time zero),T47D,> 100 µM
same,GI50,HL-60(TB),2.66 µM
same,CC50,HL-60(TB); [2],72.5 µM
same,GI50,RXF 393,2.2 µM
same,LC50 (concentration killing 50% of cells),RXF 393,> 100 µM
same,GI50,SF-268,3.96 µM
same,LC50,SF-268,> 100 µM
same,GI50,OVCAR-4,3.88 µM
same,LC50,OVCAR-4,> 100 µM
same,GI50,UACC-257,10.1 µM
same,LC50,UACC-257,> 100 µM
same,GI50,OVCAR-3,2.78 µM
same,LC50,OVCAR-3,43.2 µM
same,GI50,DU-145,3.8 µM
same,LC50 (concentration killing 50% of cells),DU-145,> 100 µM
same,inhibition at 20 µg/mL,Plasmodium falciparum,20.2%
same,GI50,UO-31,3.81 µM
same,LC50,UO-31,> 100 µM
same,GI50,SF-539,4.57 µM
same,CC50,SF-539; [2],99.2 µM
same,GI50,SNB-19,5.13 µM
same,LC50,SNB-19,> 100 µM
same,GI50,MDA-MB-435,1.59 µM
same,LC50,MDA-MB-435,> 100 µM
same,GI50,RPMI-8226,2.55 µM
same,LC50 (concentration killing 50% of cells),RPMI-8226,> 100 µM
same,GI50,ACHN,4.21 µM
same,CC50,ACHN; [2],> 100 µM
same,GI50,CCRF-CEM,2.51 µM
same,LC50 (concentration killing 50% of cells relative to time zero),CCRF-CEM,> 100 µM
same,GI50,TK-10,9.51 µM
same,LC50 (concentration giving 50% cell loss vs time zero),TK-10,> 100 µM
same,GI50,MDA-MB-231,2.43 µM
same,LC50 (concentration killing 50% of cells present at time zero),MDA-MB-231,> 100 µM
same,GI50,A549,4.05 µM
same,CC50,A549; [2],> 100 µM
same,GI50,HCC 2998,3.5 µM
same,LC50,HCC 2998,> 100 µM
same,GI50,[1],4.94 µM
same,LC50,[1],> 100 µM
same,GI50,SN12C,3.8 µM
same,LC50 (50% net cell kill relative to time zero),SN12C,> 100 µM
same,GI50,OVCAR-5,19.8 µM
same,LC50,OVCAR-5,> 100 µM
same,GI50,UACC-62,1.55 µM
same,CC50,UACC-62; [2],17.4 µM
same,GI50,HOP-62,5.26 µM
same,LC50 (50% lethal concentration),HOP-62,> 100 µM
same,GI50,SW-620,2.73 µM
same,LC50,SW-620,68.7 µM
same,GI50,MCF7,3.42 µM
same,CC50,MCF7; [2],> 100 µM
same,GI50,Hs-578T,3.77 µM
same,LC50 (50% net cell kill),Hs-578T,> 100 µM
same,GI50,NCI-H23,3.64 µM
same,CC50,NCI-H23; [2],> 100 µM
same,GI50,HOP-92,4.28 µM
same,LC50 (concentration killing 50% of cells),HOP-92,> 100 µM
same,GI50,SNB-75,5.03 µM
same,LC50 (50% net cell kill),SNB-75,> 100 µM
